Measured values: ChEMBL document CHEMBL4765320, “Identification and optimization of piperine analogues as neuroprotective agents for the treatment of Parkinson's disease via the activation of Nrf2/keap1 pathway” (Eur J Med Chem, 2020)
Active and inactive are the calls of the source. The calls are words filed in the database; no cut-off is given here.

Tests used:
PC-12 [1] = assay: Inhibition of H2O2-induced reactive oxygen species production in rat PC-12 cells assessed as decrease in ROS accumulation at 12.5 to 50 uM measured after pretreated for 24 hrs followed by H2O2 challenge and measured after 24 hrs by DCFH-DA probe based flow cytometry; format: functional, cell-based; conditions: dose 12.5-50 µM, time 48.0 hrs
In short: (§1)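 PC12 cells seeded 1 × 10⁴/well, pretreated 24 h with 12.5–100 µM compound, then 300 µM H2O2 for 24 h. Rinsed, loaded with DCFH-DA (1:1000 in serum-free medium) 15 min at room temperature in the dark, washed; fluorescence read by microscopy, plate reader ([…]) and flow cytometry; three independent experiments.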

PC-12 [2] = assay: Inhibition of H202-induced apoptosis in rat PC-12 cells assessed as early apoptotic cells at 25 uM after 24 hrs by Annexin-V-FITC/PI-staining based flow cytometric analysis (reference value: 15.16%); format: functional; parameters: scale not given: the % may be the effect or the level left
In short: (§2)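 PC12 cells seeded 2 × 10⁵/well for 24 h, pretreated 24 h with 12.5, 25, 50 or 100 µM compound, then given fresh medium containing 650 µM H2O2. Harvested cells washed in binding buffer, stained 5 min with Annexin V-FITC/PI, analysed by flow cytometry.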

PC-12 [3] = assay: Inhibition of H202-induced apoptosis in rat PC-12 cells assessed as late apoptotic cells at 100 uM after 24 hrs by Annexin-V-FITC/PI-staining based flow cytometric analysis (reference value: 32.5%); format: functional; parameters: scale not given: the % may be the effect or the level left; in short: as §2
PC-12 [4] = assay: Inhibition of H2O2-induced reactive oxygen species production in rat PC-12 cells assessed as ROS accumulation at 100 uM measured after pretreated for 24 hrs followed by H2O2 challenge and measured after 24 hrs by DCFH-DA probe based flow cytometry; format: functional, cell-based; in short: as §1
PC-12 [5] = assay: Inhibition of H202-induced apoptosis in rat PC-12 cells assessed as necrotic cells at 100 uM after 24 hrs by Annexin-V-FITC/PI-staining based flow cytometric analysis (reference value: 0.33%); format: functional; parameters: scale not given: the % may be the effect or the level left; in short: as §2
Mus musculus = assay: Neuroprotective activity against lesioned C57BL/6 mouse model of Parkinson's disease assessed as increase in expression of HO-1 and NQO1 at 50 to 100 mg/kg , po administered for 2 week before MPTP stimulation by western blotting assays; format: functional, organism-based; conditions: Brain, dose 50-100 mg/kg, time 2.0 weeks
[6] = biological target: T1, Nuclear factor erythroid 2-related factor 2 (Homo sapiens) (UniProt Q16236); assay: Activation of Nrf2 in human HepG2-ARE-C8 cells assessed as fold change at 12.5 uM measured after 12 hrs by luciferase reporter gene assay relative to control; format: cell-based; conditions: filed as activator
T1 sequence (whole entry): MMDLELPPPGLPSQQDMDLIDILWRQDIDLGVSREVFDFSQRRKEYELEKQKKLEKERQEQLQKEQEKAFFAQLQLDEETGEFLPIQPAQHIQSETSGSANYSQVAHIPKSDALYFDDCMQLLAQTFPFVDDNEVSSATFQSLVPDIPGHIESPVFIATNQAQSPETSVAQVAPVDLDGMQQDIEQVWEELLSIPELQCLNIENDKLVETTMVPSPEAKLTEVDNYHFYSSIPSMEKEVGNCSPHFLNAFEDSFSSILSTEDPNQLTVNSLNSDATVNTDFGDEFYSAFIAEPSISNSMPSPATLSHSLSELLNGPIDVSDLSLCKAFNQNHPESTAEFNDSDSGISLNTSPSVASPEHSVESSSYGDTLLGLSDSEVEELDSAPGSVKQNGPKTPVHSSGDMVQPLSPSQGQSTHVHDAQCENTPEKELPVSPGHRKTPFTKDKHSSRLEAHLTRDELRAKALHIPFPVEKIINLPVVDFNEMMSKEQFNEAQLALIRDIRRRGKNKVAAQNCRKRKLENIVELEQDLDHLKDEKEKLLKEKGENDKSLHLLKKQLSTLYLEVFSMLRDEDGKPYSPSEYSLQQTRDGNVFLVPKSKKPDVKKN

fold change (FC) [6]: 3
SMILES: COc1ccccc1/C=C/C=C/C(=O)N1CCCCC1
inhibition (PC-12 [1]): Active
Activity (PC-12 [2]): 12.72%
Activity (PC-12 [3]): 29.28%
Activity (PC-12 [4]): inactive
Activity (PC-12 [5]): 0.57%
Activity (Mus musculus): Active
